# NF-kB neuron act = raises NF-kB expression in human neuronal cells | NF-kB reporter expression; hits give high values | 190,000 tested, 1.6% active | fold change at 12.5 µM; in the data active means fold change above about 3.3
# STAT1 act = increases IFN-gamma driven STAT1 reporter signal | 200,000 tested, 2.6% active | activation (% of control), % at 5.5 µM | NIH 3T3 STAT1-luciferase reporter, luminescence; 100% = IFN-gamma alone, no compound;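 active means activation above the screen-wide mean activation plus 3 SD, cut at about 130% in these data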;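 further: raw ratio to IFN-gamma control signal so 100% means no change and 0% no light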
# STAT1 inh = inhibitors of IFN-gamma induced STAT1 signaling | inhibition, % at 5.5 µM | 200,000 tested, 0.35% active | NIH 3T3 STAT1-luciferase reporter, luminescence;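 active means inhibition above a set limit, the mean inhibition across all tested compounds plus 3 SD, cut at about 34% in these data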;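 further: 0% = IFN-gamma with DMSO and 100% = IFN-gamma with 300 µM nifuroxazide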
# STAT3 inh-1 = inhibitors of IL-6 induced STAT3 signaling; 190,000 tested, 0.89% active; inhibition, % at 5.5 µM; AID 862; U3A cells, IL-6 STAT3-luciferase reporter, luminescence; host cell line lacks STAT1;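 active means inhibition above the mean inhibition across all screened compounds plus 3 SD, cut at about 44% in these data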;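 further: 0% = DMSO only wells and 100% = 100 µM nifuroxazide control wells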
# STAT3 activator = STAT3 signaling activation | U3A cells, IL-6 STAT3-luciferase reporter, luminescence; 100% = signal with IL-6 EC80 alone | activation (% of control), % at 5.6 µM | 190,000 tested, 0.91% active | AID 871;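 active means activation above the screen-wide mean of compound activation plus 3 SD, cut at about 130% in these data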;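 further: 0% = background luminescence of wells with medium and substrate only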
#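 Material: STAT1-lacking human U3A cells, STAT3 luciferase reporter | Benchmarks: IL-6-only wells as 100% reference | Probe or stimulus: IL-6 (33 ng/mL) | Timing: Compound 1 h, then IL-6 6 h at 37 °C | Detection: Luminescence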
# APP 5'UTR act = APP 5'UTR luciferase reporter activation; SH-SY5Y APP 5'UTR luciferase reporter, luminescence; zero percent = DMSO vehicle wells; activation, % at 2 µM; 190,000 tested, 1% active; AID 1276;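 active means activation above a set limit, based on mean plus 3 SD of controls, cut at about 140% in these data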
# STAT3 inh-2 = STAT3 inhibition, confirmation assay; shares compounds with STAT3 inh-1; U3A cells, IL-6 STAT3 luciferase reporter, luminescence; cell line lacks STAT1; inhibition, % at 5.7 µM; 1,200 tested, 45% active;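 active means inhibition above the hit cutoff computed for the primary STAT3 screen, cut at about 44% in these data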;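 further: 0% = IL-6 plus DMSO and 100% = IL-6 plus nifuroxazide control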
# NFkB inh STAT3ct = counter-screen for STAT3 inhibitors: NF-kappaB inhibition; shares compounds with STAT3 inh-1; HEK293T NF-kB luciferase reporter, TNF-alpha induced; inhibition, % at 5.7 µM; 1,200 tested, 36% active; AID 1308;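 active means inhibition above the mean of solvent-only control wells plus 3 SD, cutoff set per campaign, cut at about 13% in these data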;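 further: 0% = TNF-alpha with DMSO and 100% = TNF-alpha with MG high control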
# STAT1 inh STAT3c = STAT1 inhibition in STAT3 inhibitor counter-screen; shares compounds with STAT3 inh-1; 1,200 tested, 27% active; AID 1317; NIH 3T3 STAT1-luciferase reporter, IFN-gamma induced, luminescence; inhibition, % at 5.7 µM;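 active means inhibition above the mean plus 3 SD of solvent-only control wells, limit set per screening run, cut at about 16% in these data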;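 further: 0% = DMSO with IFN-gamma and 100% = nifuroxazide control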
# * hit, by the source's call; . = no result shown; ! = not active in a repeat. An excerpt weighted towards active compounds, which were near 4.9% of everything screened.
SMILES,NF-kB neuron act,STAT1 act,STAT1 inh,STAT3 inh-1,STAT3 activator,APP 5'UTR act,STAT3 inh-2,NFkB inh STAT3ct,STAT1 inh STAT3c
CCN=C(NCC)SC1CC(=O)N(c2ccc(F)cc2)C1=O (stereo unspecified),1.12,97.2,3.1,12.0,90.2,20.7,.,.,.
Nc1[nH]n(-c2ccccc2)c(=O)c1N=Nc1ccc2c(c1)OCCO2,1.21,119.9,-22.2,44.8*,64.8,167.4*,9.8,-15.3,-94.3
Cc1ccc(NC(=S)NCc2cccs2)c(C)c1,0.97,96.5,4.0,8.2,93.1,-1.6,.,.,.
COC(=O)c1ccc(-c2nc3ccccc3[nH]2)cc1,7.09*,121.6,-22.9,51.7*,57.1,130.7,22.2,-23.3,-90.6
Cc1ccc(OC(=O)c2ccc3nc(C)sc3c2)cc1,2.49,77.9,24.0,56.9*,52.4,82.4,-11.8,-26.7,-49.4
CCCCOc1ncnc2c1[nH]c1ccc(F)cc12,1.16,79.7,22.3,82.6*,35.2,45.4,74.2*,18.6*,31.8*
Cc1ccc(/C=C/C(=O)CCC(=O)O)cc1,1.39,107.5,-10.6,11.5,94.6,3.3,.,.,.
CC1=NN(C(=O)COc2ccc(C)c(C)c2)C(O)(c2ccccc2)C1 (stereo unspecified),1.27,95.5,5.0,-11.9,110.7,16.0,.,.,.
O=C(C1CCC1)N1CCc2cc(S(=O)(=O)Nc3ccc4c(c3)OCCO4)ccc21,1.01,79.8,22.3,65.3*,49.2,-12.8,50.4*,7.6,20.6*
CCOC(=O)CSc1nnc(CNC(=O)c2ccc([N+](=O)[O-])cc2)n1C,.,93.9,5.0,5.3,99.8,1.3,.,.,.
COc1cc(/C=C2\CC/C(=C\c3cc(OC)c(O)c(OC)c3)C2=O)cc(OC)c1O,0.67,131.9*,-36.1,1.7,102.0,-5.0,.,.,.
CN1CCN(C(=O)c2ccc3c(=O)n4c(nc3c2)CCCCC4)CC1,1.1,103.8,-4.2,-4.4,106.4,-5.9,.,.,.
CC(CC(=O)N1CCc2ccccc21)c1ccccc1 (stereo unspecified),1.4,106.0,-7.7,9.5,92.1,.,.,.,.
COc1ccc(-c2nn(-c3ccccc3)cc2/C=N/NC(=O)c2ccc3c(c2)OCO3)cc1,0.56,109.6,-10.8,18.7,90.5,14.1,.,.,.
CN(CC(=O)Nc1ccccc1C(F)(F)F)C(=O)COc1ncnc2ccccc12,1.04,90.2,10.2,1.4,103.0,1.8,.,.,.
COc1ccc(C(=O)COC(=O)c2ccc(N(C)C)cc2)cc1,1.06,112.8,-15.6,6.9,97.9,12.5,.,.,.
CN(C)/C=N/c1cnc(C(=O)c2ccc(Cl)cc2)n1C,3.84*,146.0*,-50.5,5.4,103.0,19.2,.,.,.
COc1ccc(C2CC(c3ccc4ccccc4c3)=NN2C(=O)CN2CCC(C(N)=O)CC2)cc1 (stereo unspecified),1.03,121.0,-24.2,-3.2,108.8,40.6,.,.,.
Cn1c(=O)n(C)c2cc([N+](=O)[O-])c(N3CCN(C(=O)c4ccccc4Cl)CC3)cc21,0.51,84.1,17.8,63.0*,52.5,8.6,39.5,9.3,11.3
CN(CC(=O)c1c(N)n(C)c(=O)n(C)c1=O)c1ccccc1,0.96,97.7,3.0,11.2,92.3,11.7,.,.,.
CC(C)Cn1c(N)c(C(=O)CSc2ccccc2)c(=O)n(C)c1=O,1,99.2,0.9,44.8*,62.1,-1.0,44.0*,-4.5,-1.1
CCCCOC(=O)c1[nH]c2c(c1C)C(=O)CC(c1cc(OC)c(OC)c(OC)c1)C2 (stereo unspecified),0.66,79.2,23.1,52.9*,56.9,-0.8,62.9*,23.5*,24.3*
CCCCCCCCn1c2c(c(=N)c3ccccc31)CCC2,1.4,71.9,29.9,84.8*,29.2,9.7,87.8*,29.9*,31.0*
COC(=O)CSc1nc2[nH]ncc2c(=O)[nH]1,1.13,99.9,-1.8,-2.3,105.1,26.2,.,.,.
O=C1c2ccccc2C(=O)C1c1nccc2ccccc12,3.56*,123.2,-23.1,62.5*,51.3,99.8,4.4,48.9*,-26.0
SMILES,NF-kB neuron act,STAT1 act,STAT1 inh,STAT3 inh-1,STAT3 activator,APP 5'UTR act,STAT3 inh-2,NFkB inh STAT3ct,STAT1 inh STAT3c
C/C(=N\NC(=O)c1c(Br)c(C)nn1C)c1cccc(NC(=O)c2ccccc2F)c1,1.18,104.1,-4.7,18.2,85.0,-11.8,.,.,.
CCC(=O)N1CCc2cc(S(=O)(=O)Nc3ccc4c(c3)OCCO4)ccc21,0.82,80.7,21.0,46.6*,63.8,-5.6,34.7,-2.1,12.4
O=C(O)CCC(=O)Nc1nnc(C(F)(F)F)s1,1.36,97.9,2.3,10.0,94.2,-0.5,.,.,.
CCOC(=O)c1c(NC(=S)NCC2CCCO2)sc(C)c1C (stereo unspecified),0.97,98.3,1.6,-5.7,109.3,13.1,.,.,.
O=C(Nc1cccc(Cl)c1)c1ccc(OC(=S)N2CCOCC2)cc1,1.85,130.5*,-33.5,57.4*,54.0,156.6*,33.2,-27.2,-93.3
COc1ccccc1-n1c(-c2ccccc2)c[n+]2c1CCc1ccccc1-2,1.14,67.0,34.1*!,86.0*,34.2,-13.4,74.0*,7.9,20.7*
O=[N+]([O-])c1cccc(C(=Nc2ccccc2)NO)c1,1.03,96.2,4.2,23.4,81.8,2.3,.,.,.
Cc1ccc(OCc2nc(-c3cccs3)no2)c([N+](=O)[O-])c1,11.2*,98.4,0.2,49.7*,61.1,197.9*,-53.4,-26.8,-151.6
O=C(CSc1nnnn1C1CC2CCC1C2)Nc1ccnc2ccccc12 (stereo unspecified),0.53,77.2,24.9,81.3*,34.4,-17.4,88.8*,42.0*,32.5*
CCOc1ccc(-c2nc(-c3ccccc3C)no2)cc1,.,122.3,-24.4,46.2*,64.9,77.7,14.2,-19.8,-118.6
O=C(O)[C@@H]1CCCC[C@@H]1C(=O)N1CCc2ccccc2C1CN1C(=O)c2ccccc2C1=O (stereo partly specified),0.92,78.1,23.9,58.6*,54.4,-19.9,52.8*,19.3*,22.5*
CCOC(=O)Cn1c(=NC(=O)c2ccc([N+](=O)[O-])s2)sc2ccccc21,1.41,95.2,5.4,8.4,91.1,-12.1,.,.,.
CCc1ccc(C2CC(c3ccco3)=NN2S(C)(=O)=O)cc1 (stereo unspecified),4.83*,138.0*,-41.6,17.7,90.3,154.7*,.,.,.
COc1ccc(-c2cnn3c4c(c(C)nc23)CCN4C(C)C)cc1OC,1.29,112.8,-14.3,1.1,103.9,.,.,.,.
Cc1cc(C)n2nc(S(=O)(=O)NC(C)(C)C)nc2n1,0.96,98.5,-0.2,8.0,102.3,21.4,.,.,.

# Source: PubChem BioAssay (several laboratories)
